Rows were chosen to be rich in hits. Some 3.7% of all compounds tested hit in one or more screens of this group.
KCNQ1 inh: blocks the human KCNQ1 potassium channel. P51787. CHO-K1 KCNQ1, FluxOR thallium flux fluorescence; stronger effect = higher value. B-score at 10 µM. actives 1.3% (n = 310,000). AID 2642;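 active = compounds whose thallium flux B-score, printed positive for inhibition, exceeds three library SD while starting fluorescence stays within three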;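 note: channel opened by potassium depolarization with thallium stimulus after 20 min compound exposure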
Target sequence (P51787 whole entry, looked up): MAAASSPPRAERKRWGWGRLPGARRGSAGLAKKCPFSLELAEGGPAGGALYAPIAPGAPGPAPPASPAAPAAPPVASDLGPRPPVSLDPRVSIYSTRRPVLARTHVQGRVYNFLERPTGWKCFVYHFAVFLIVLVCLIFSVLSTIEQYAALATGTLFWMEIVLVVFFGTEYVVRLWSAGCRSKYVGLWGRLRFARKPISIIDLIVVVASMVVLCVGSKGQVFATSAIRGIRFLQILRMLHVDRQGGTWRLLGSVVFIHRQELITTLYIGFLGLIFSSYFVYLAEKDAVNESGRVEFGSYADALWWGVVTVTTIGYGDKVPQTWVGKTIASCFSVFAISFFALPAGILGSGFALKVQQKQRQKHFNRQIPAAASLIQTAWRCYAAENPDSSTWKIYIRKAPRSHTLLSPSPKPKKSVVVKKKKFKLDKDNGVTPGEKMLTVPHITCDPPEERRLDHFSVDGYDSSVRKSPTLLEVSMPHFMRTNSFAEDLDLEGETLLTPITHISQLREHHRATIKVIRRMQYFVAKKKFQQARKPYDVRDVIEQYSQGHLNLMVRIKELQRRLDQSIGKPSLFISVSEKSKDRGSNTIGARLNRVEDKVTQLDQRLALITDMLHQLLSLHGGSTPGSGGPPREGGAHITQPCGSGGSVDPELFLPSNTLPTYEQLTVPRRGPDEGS
KCNQ1 act: human KCNQ1 channel potentiation or activation; B-score at 10 µM; actives 0.35% (n = 310,000); P51787; CHO-K1 KCNQ1, thallium flux FluxOR fluorescence; stronger effect = higher value; AID 2648;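 active = fluorescence ratio B-score, a plate-corrected score, at least three library SD, with initial intensity B-score within 5 SD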
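System: Stable KCNQ1 CHO-K1 line | Incubation: 90 min dye loading and 20 min compound exposure, both at room temperature | Measure: Ratio B score | Medium: Assay buffer for compound exposure, DMSO matched across wells | Compound dosing: Single-concentration screen | Probe or stimulus: K+/Tl+ depolarizing stimulus | Measured by: Kinetic FluxOR fluorescence, 10 s baseline plus 110 s post-stimulus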
KCNK3 inh: human KCNK3 channel inhibition, primary screen | B-score at 10 µM | AID 602410 | CHO-KCNK3 thallium flux, FluxOR fluorescence; stronger effect = lower value | O14649 | actives 0.84% (n = 340,000);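 active = B-score under library mean minus 4 SD, starting fluorescence ratio at most library mean plus 5 SD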;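 note: more negative B-score means stronger inhibition of thallium flux through KCNK3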
KCNK9 block: human KCNK9 channel inhibition; B-score at 10 µM; AID 488922; HEK293 KCNK9, FluxOR thallium flux fluorescence; stronger effect = lower value; actives 1.2% (n = 310,000);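 active = ratio B-score over 3 SD below the library mean, with starting fluorescence within 5 SD of its mean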;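 note: negative B-score means less thallium flux so channel inhibition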
hERG rescue: hERG (human) protection from proarrhythmic block | activation (rescue from dofetilide block), less the hit threshold, % at 10 µM | actives 0.51% (n = 310,000) | CHO-hERG, FluxOR thallium flux, dofetilide IC70 present | Q12809 | AID 1511;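 active = activation above the mean of controls blocked by dofetilide plus 5 SD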;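 note: thallium influx through hERG after potassium depolarization seen as dye fluorescence rise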
Kir21 inh: blocks the mouse Kir2.1 inward-rectifier potassium channel. actives 0.85% (n = 310,000). AID 1672. HEK293-Kir2.1, FluxOR thallium flux fluorescence; stronger effect = lower value. P35561. B-score at 10 µM;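 active = fluorescence ratio B-score at or below minus 3 SD of library scores, with starting-brightness B-score within 2 SD, cut at about -4.2 in these data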;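 note: channel flux triggered by added potassium and thallium sulfate stimulus; B-score of peak minus minimum fluorescence over baseline after thallium stimulus; more negative B-score means stronger Kir2.1 block with less thallium influx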
* marks the source's active call; other numbers are inactive results; i = inactive; / = not tested or not shown.

SMILES	KCNQ1 inh	KCNQ1 act	KCNK3 inh	KCNK9 block	hERG rescue	Kir21 inh
Cc1cccc2c1-c1sc(C(=O)NCCCN3CCCC(C)C3)cc1CO2 (stereo unspecified)	i	i	i	i	-23	-4.7*
COc1ccc(Cl)cc1NC(=O)COC(=O)CCc1cc(OC)c(OC)c(OC)c1	i	i	i	i	-6	-4.9*
CCN(CC)c1ccc(/C=N/NC(=O)c2nnn(-c3nonc3N)c2C(C)C)c(O)c1	7*	i	i	i	-18	-1.8
CCOc1ccccc1NC(=O)NNC(=O)c1ccc2ccccc2c1	i	i	i	i	-6	-0.31
OC(COC(c1ccccc1)c1ccccc1)CN1CCc2ccccc2C1 (stereo unspecified)	i	i	i	i	-7	-3.7
CCN(Cc1ccccc1)S(=O)(=O)c1ccc(C(=O)N(CCCN(C)C)c2nc3cc4c(cc3s2)OCCO4)cc1	7*	i	i	i	-29	0.24
COc1ccccc1N(CC(=O)NCCN1CCOCC1)S(=O)(=O)c1ccccc1	i	i	i	i	-4	0.13
CN(C)c1ccc(/C=C/c2cc[n+](C)cc2)cc1	7*	i	i	i	-15	-4.6
CCC(=O)c1ccc(OCC(=O)OCC(=O)N2c3ccccc3NC(=O)C2(C)C)cc1	i	i	i	i	-6	-0.54
COc1ccc2c(c1)Cc1sc(NC(=O)c3ccco3)nc1-2	i	i	i	i	-2	-0.25
Cc1ccc(-c2nc3ncccc3o2)cc1NC(=O)c1cc2ccccc2o1	i	i	i	i	-5	1.7
Nc1nc(COc2ccccc2C=O)nc(Nc2ccccc2)n1	i	i	i	i	-6	-1.1
Cn1nc(-c2ccc(Cl)cc2)c2cc(C(=O)N3CCCC3)sc21	i	i	i	i	-4	-1.3
CC(=O)c1ccc(NC(=O)CCCN2C(=O)C(c3ccccc3)Oc3cccnc32)cc1 (stereo unspecified)	i	i	i	i	-4	-4.2*
Cc1ccccc1S(=O)(=O)Nc1nc2ccccc2nc1Cl	i	i	i	i	-6	-1.1
CCOc1ccccc1N1CCN(C2=C(NS(=O)(=O)c3cccs3)C(=O)c3ccccc3C2=O)CC1	i	i	i	-6.6*	-8	1.5
Cc1ccc(-c2nc3cccnc3o2)cc1NC(=O)COc1ccc(C(C)(C)C)cc1	9*	i	i	i	-6	0
COc1cccc(CNC23CC4CC(CC(C4)C2)C3)c1OCc1ccccc1	6*	i	i	i	-11	-3.8
Clc1ccc(-c2csc(Nc3ccccc3)[n+]2Cc2ccco2)c(Cl)c1	i	i	i	-7.3*	-20	-3.6
O=c1[nH]c(-c2cccnc2)nc2sc(-c3ccccc3)cc12	i	i	i	i	6.9*	-0.56
Cc1cc(Cl)ccc1Oc1ncc(CN2CCN(c3ccccc3)CC2)s1	i	i	i	i	-1	-0.07
Cc1ccc(NC(=S)NC(=O)c2ccc(Br)o2)c(C)c1	i	i	i	i	0	-1.6
CC(=O)c1ccc(-c2nnc(CCC(=O)N(C)Cc3c(C)nc4ccccn34)o2)s1	i	i	i	i	8.1*	-0.02
COc1ccc(OC)c(Nc2nc(-c3sc(C)nc3C)cs2)c1	i	i	i	i	-22	1.1
Cc1cccnc1NCc1ccc(O)c2ncccc12	i	i	i	i	6.8*	1.6
SMILES	KCNQ1 inh	KCNQ1 act	KCNK3 inh	KCNK9 block	hERG rescue	Kir21 inh
CC(=O)C1=C(C)NC(SCC(N)=O)=C(C#N)C1c1ccco1 (stereo unspecified)	i	i	i	i	-5	0.01
O=C1c2ccccc2C2(c3ccccc3)NCCCN12 (stereo unspecified)	i	i	i	i	-16	-0.48
COc1ccc(CCNC/C=C/c2ccccc2)cc1	i	i	i	i	-1	-8.4*
COc1ccc(OCc2cc(C(=O)N(C)CC3CCCCO3)no2)c(Cl)c1 (stereo unspecified)	i	i	i	i	-8	-2.6
NC(N)=NN=C1CCCCCCCCCCC1	7*	i	i	i	-26	-11*
Cc1sc(NC(=O)CCl)c(C(=O)c2ccccc2)c1C	i	i	i	i	-5	2.3
CCOC(=O)c1cccc(NC(=O)c2ccc(NC(=O)c3ccco3)cc2)c1	i	i	i	i	-9	0.03
COc1ccc(/C=N\NC(=O)c2ccccc2F)cc1COc1ccc(F)cc1	i	i	i	i	-1	-0.88
NC(N)=N/N=C/c1ccc(OCc2ccccc2)c(OCc2ccccc2)c1	6*	i	i	i	-18	0
Cc1c(C(=O)N(C)CCOc2ccccc2)oc2c(Cl)cccc12	/	/	-9.3*	/	/	/
O=C1c2cc([N+](=O)[O-])ccc2-c2cc(Br)c(N=C(NO)C(F)(F)F)cc21	/	/	-9.5*	/	/	/
CC(C)c1nc2n[nH]c(N)c2c2c1CCCC2	i	i	i	i	2	-6.8*
C1CN(CC23CC4CC(CC(C4)C2)C3)CCO1	i	i	i	i	-4	-0.11
CN(C)CCCC1Sc2ccccc2Sc2ccccc21 (stereo unspecified)	i	i	i	i	-7	-4.8*
O=C(NNC(=O)C1CC=CCC1)c1ccccc1O (stereo unspecified)	i	i	i	i	-3	1.3
Cc1ccc(O)c(C(=O)c2cc(C#N)c(=O)n(Cc3ccccc3)c2)c1	i	i	i	i	-3	0.49
CCOC(=O)c1c(NC(=O)Cn2ccsc2=N)sc(C)c1C	i	i	i	i	-11	0.36
COc1ccc(CCNCC2C(Oc3ccc(Cl)cc3)C(=O)N2c2ccccc2C)cc1OC (stereo unspecified)	i	i	i	-6.8*	-13	0.44
CC(=O)N/N=C/c1ccccc1OCCOc1cccc(C)c1	i	i	i	i	-3	-0.01
COc1ccc(-c2nc3cnccn3c2Nc2ccc3c(c2)OCO3)cc1	i	i	i	i	-14	-0.83
CC(Cl)C(=O)N1c2ccccc2CCc2ccccc21 (stereo unspecified)	i	i	i	i	-10	-1.6
Cc1ccc(S(=O)(=O)c2cnc(-c3ccccc3)nc2N2CCN(C)CC2)cc1	i	i	i	i	-9	0.14
C/C(=C/CCC(C)[C@H]1CC[C@@]2(C)C3=C(CC[C@]12C)[C@@]1(C)CCC(=O)C(C)(C)[C@@H]1CC3)C(=O)O (stereo partly specified)	i	26*	i	i	39*	0.21
CCc1ccccc1NC1=NCC(=O)N1Cc1ccc(OC)cc1	i	i	i	i	1	-4.9*
COc1ccc(CC(=O)NC(C)c2nnc(SCCOc3ccc(OC)cc3)n2C)cc1 (stereo unspecified)	i	i	i	i	-17	-4.3*
Cc1ccc(S(=O)(=O)NCC(=O)OCC(=O)N(C)C2CCCCC2)cc1	/	/	i	/	/	/
Cc1ccc(NS(=O)(=O)c2cccc(C(=O)N/N=C/c3ccc4c(c3)OCCO4)c2)c(C)c1	i	i	i	i	-5	-0.26
